Test results from ChEMBL document CHEMBL4007422 (J Med Chem, 2017).
Calls of active or inactive are those of the source. The calls are words filed in the database; no cut-off is given here.

Assays:
[1] = target: 5-hydroxytryptamine receptor 4 (Homo sapiens) (UniProt Q13639); test: Displacement of [3H]-GR113808 from recombinant human 5-HT4B receptor expressed in Chem1 cell membranes after 120 mins by microbeta scintillation counting analysis
Cytochrome P450 2C9 = Cytochrome P450 2C9 (Homo sapiens, UniProt P11712); test: Inhibition of CYP2C9 in human liver microsomes in presence of NADPH by LC-MS/MS analysis; assay type: ADME
Cytochrome P450 2C9, sequence (P11712 whole entry, canonical isoform): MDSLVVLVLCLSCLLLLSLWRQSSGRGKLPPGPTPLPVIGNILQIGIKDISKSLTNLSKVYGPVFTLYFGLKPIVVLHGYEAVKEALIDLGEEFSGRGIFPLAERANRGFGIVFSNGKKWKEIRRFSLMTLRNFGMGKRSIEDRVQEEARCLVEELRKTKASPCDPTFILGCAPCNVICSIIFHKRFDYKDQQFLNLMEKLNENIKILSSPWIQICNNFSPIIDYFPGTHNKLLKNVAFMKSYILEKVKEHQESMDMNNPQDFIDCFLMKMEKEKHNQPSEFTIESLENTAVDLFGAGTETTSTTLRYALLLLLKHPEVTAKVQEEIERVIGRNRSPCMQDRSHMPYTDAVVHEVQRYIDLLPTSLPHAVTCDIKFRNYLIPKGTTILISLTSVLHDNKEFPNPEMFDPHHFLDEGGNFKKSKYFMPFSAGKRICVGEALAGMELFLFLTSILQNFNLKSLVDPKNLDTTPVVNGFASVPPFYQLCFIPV
Outline: (§1)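 Pooled human liver microsomes. IC50 determined from isoform-specific marker activities for CYP1A2, 2A6, 2B6, 2C8, 2C9, 2C19 (mephenytoin hydroxylation) and 2E1.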

[2] = Apparent volume of distribution in Wistar rat at 10 mg/kg, iv by LC-MS/MS analysis; assay type: ADME, organism-based; conditions: in vivo, read-out: Vz
Cytochrome P450 2A6 = Cytochrome P450 2A6 (Homo sapiens, UniProt P11509); test: Inhibition of CYP2A6 in human liver microsomes in presence of NADPH by LC-MS/MS analysis; assay type: ADME; outline: as §1
Cytochrome P450 2A6, sequence (P11509 whole entry): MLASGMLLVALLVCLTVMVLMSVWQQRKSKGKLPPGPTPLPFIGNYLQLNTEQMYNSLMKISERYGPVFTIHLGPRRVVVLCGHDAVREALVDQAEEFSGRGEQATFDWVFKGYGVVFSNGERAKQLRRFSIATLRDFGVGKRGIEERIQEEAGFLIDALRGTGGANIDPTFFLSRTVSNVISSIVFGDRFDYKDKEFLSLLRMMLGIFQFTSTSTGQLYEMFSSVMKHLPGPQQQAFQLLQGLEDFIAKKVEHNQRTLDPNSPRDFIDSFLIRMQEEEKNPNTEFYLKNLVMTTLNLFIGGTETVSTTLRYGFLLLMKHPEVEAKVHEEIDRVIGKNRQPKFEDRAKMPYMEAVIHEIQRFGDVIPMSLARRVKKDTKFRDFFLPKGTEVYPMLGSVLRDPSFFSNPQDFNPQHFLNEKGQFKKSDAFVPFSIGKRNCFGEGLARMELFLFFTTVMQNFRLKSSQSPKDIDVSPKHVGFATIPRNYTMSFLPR

Cytochrome P450 3A4 [3] = target: T1, Cytochrome P450 3A4 (Homo sapiens, UniProt P08684); test: Inhibition of CYP3A4 in human liver microsomes using testosterone as substrate in presence of NADPH by LC-MS/MS analysis; assay type: ADME
T1 sequence (P08684 whole entry): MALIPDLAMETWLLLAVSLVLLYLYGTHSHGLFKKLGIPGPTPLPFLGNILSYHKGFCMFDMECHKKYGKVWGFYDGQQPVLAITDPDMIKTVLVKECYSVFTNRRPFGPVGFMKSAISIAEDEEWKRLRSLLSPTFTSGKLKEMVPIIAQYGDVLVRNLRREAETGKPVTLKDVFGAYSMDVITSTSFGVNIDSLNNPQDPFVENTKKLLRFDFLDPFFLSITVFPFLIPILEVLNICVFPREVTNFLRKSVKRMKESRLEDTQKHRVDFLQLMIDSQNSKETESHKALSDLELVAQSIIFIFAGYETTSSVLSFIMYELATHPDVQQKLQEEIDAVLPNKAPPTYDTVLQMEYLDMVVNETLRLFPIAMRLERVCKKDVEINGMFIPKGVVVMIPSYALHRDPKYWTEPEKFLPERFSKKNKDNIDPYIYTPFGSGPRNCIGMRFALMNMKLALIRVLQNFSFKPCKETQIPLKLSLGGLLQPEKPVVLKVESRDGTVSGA
Outline: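 CYP3A4 inhibition in human liver microsomes using testosterone hydroxylation as the probe reaction; IC50 determined.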

Rattus norvegicus [4] = test: Increase in acetylcholine level in Wistar rat ventral hippocampus at 3 mg/kg, po in presence of 1 mg/kg of donepezil and memantine administered sc 30 mins post compound treatment measured after 4 hrs by LC-MS/MS based microdialysis method relative to control; assay type: functional
Outline: (§2)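 Male Wistar rats (240−300 g) fitted under isoflurane with a ventral hippocampal guide cannula (AP −5.2, ML +5.0, DV −3.8 mm from bregma). Probe (4 mm membrane) inserted 16 h before study. Perfusion with aCSF pH 7.2 at 1.5 μL/min, 2 h stabilization, five basal 20-min samples. Test agent given p.o.; donepezil and memantine (1 mg/kg s.c. each) given 30 min later in combination arms. Dialysates collected 6 h (4 h for combination), acetylcholine measured by LC-MS/MS, expressed as % of mean basal.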

[5] = target: T2, 5-hydroxytryptamine receptor 2C (Homo sapiens) (UniProt P28335); test: Displacement of [3H]-Mesulergine from recombinant human 5-HT2C receptor expressed in HEK293 cell membranes after 180 mins by microbeta scintillation counting analysis
T2 sequence (whole entry): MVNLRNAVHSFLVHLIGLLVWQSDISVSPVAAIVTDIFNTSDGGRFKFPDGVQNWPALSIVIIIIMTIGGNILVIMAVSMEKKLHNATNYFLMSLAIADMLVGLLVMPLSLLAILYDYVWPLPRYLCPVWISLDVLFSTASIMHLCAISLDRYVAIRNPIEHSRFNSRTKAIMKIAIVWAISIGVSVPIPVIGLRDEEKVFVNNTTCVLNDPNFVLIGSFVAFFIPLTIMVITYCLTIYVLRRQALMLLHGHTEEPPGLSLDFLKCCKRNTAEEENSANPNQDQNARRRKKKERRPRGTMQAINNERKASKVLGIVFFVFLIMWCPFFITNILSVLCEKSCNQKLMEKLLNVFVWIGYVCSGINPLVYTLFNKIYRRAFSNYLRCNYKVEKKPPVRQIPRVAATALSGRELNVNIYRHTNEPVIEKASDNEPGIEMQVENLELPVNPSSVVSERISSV

[6] = Protein binding in rat plasma at 1 uM after 6 hrs by LC-MS/MS based rapid equilibrium dialysis method; assay type: ADME, cell-free; conditions: read-out: PPB
Outline: (§3)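 Plasma protein binding in rat, dog and human plasma determined by equilibrium dialysis.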

Salmonella typhimurium [7] = test: Mutagenicity in Salmonella typhimurium TA100 in presence of metabolic activation; assay type: toxicity; conditions: salmonella enterica subsp. enterica serovar typhimurium
[8] = Cmax in Wistar rat at 10 mg/kg, po by LC-MS/MS analysis; assay type: ADME, organism-based; parameters: dose 10 mg/kg, route oral; conditions: in vivo
Cytochrome P450 2C19 = Cytochrome P450 2C19 (Homo sapiens, UniProt P33261); test: Inhibition of CYP2C19 in human liver microsomes using mephenytoin as substrate in presence of NADPH by LC-MS/MS analysis; assay type: ADME; outline: as §1
[9] = AUC (0 to t) in Wistar rat at 10 mg/kg, po by LC-MS/MS analysis; assay type: ADME, organism-based; conditions: Wistar, in vivo
[10] = Ratio of drug uptake in Wistar rat brain to plasma at 10 mg/kg, po by LC-MS/MS analysis; assay type: ADME, organism-based; conditions: read-out: BPR
D(3) dopamine receptor = D(3) dopamine receptor (Rattus norvegicus, UniProt P19020); test: Displacement of [3H] 7-OH DPAT from recombinant rat dopamine D3 receptor expressed in CHO cells after 60 mins; assay type: cell-based
D(3) dopamine receptor, sequence (P19020 whole entry): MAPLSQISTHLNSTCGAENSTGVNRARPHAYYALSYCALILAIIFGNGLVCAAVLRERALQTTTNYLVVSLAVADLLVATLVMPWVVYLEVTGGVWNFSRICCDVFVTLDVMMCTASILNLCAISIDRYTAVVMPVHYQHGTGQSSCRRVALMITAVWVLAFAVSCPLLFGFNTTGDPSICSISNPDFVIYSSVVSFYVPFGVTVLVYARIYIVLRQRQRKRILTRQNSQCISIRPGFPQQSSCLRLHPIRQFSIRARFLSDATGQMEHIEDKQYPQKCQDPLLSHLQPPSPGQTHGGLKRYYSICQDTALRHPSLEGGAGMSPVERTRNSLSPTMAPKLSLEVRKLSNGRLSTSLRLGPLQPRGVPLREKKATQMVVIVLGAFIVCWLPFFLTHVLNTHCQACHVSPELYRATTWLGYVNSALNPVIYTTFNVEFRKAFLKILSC

Rattus norvegicus [11] = test: Increase in acetylcholine level in Wistar rat ventral hippocampus at 1 mg/kg, po in presence of 1 mg/kg of donepezil and memantine administered sc 30 mins post compound treatment measured after 4 hrs by LC-MS/MS based microdialysis method relative to control; assay type: functional; outline: as §2
[12] = target: Alpha-2C adrenergic receptor (Homo sapiens) (UniProt P18825); test: Inhibition of recombinant human adrenergic alpha 2C receptor expressed in CHOK1 cells at 1 uM; assay type: cell-based
Alpha-2C adrenergic receptor (Homo sapiens), sequence (P18825 whole entry): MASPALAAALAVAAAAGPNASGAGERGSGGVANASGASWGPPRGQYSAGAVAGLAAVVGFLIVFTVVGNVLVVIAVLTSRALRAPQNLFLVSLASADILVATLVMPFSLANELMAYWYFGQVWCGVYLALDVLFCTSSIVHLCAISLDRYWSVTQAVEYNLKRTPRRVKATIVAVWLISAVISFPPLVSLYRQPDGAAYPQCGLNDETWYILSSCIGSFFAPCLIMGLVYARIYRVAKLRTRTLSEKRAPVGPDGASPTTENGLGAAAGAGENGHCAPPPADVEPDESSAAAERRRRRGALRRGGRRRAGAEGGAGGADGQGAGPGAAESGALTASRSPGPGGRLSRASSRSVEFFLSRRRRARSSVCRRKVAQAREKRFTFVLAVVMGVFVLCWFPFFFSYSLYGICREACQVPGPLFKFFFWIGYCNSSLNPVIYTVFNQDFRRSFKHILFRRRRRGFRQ

[13] = Oral bioavailability in Beagle dog at 10 mg/kg; assay type: ADME, organism-based, Canis lupus familiaris; conditions: in vivo
Salmonella typhimurium [14] = test: Mutagenicity in Salmonella typhimurium TA100 in absence of metabolic activation; assay type: toxicity; conditions: salmonella enterica subsp. enterica serovar typhimurium
Homo sapiens [15] = test: Toxicity in healthy elderly male human subjects administered as multiple ascending dose for 14 days; conditions: 336 h
Cytochrome P450 2E1 = Cytochrome P450 2E1 (Homo sapiens, UniProt P05181); test: Inhibition of CYP2E1 in human liver microsomes in presence of NADPH by LC-MS/MS analysis; assay type: ADME; outline: as §1
Cytochrome P450 2E1, sequence (P05181 whole entry): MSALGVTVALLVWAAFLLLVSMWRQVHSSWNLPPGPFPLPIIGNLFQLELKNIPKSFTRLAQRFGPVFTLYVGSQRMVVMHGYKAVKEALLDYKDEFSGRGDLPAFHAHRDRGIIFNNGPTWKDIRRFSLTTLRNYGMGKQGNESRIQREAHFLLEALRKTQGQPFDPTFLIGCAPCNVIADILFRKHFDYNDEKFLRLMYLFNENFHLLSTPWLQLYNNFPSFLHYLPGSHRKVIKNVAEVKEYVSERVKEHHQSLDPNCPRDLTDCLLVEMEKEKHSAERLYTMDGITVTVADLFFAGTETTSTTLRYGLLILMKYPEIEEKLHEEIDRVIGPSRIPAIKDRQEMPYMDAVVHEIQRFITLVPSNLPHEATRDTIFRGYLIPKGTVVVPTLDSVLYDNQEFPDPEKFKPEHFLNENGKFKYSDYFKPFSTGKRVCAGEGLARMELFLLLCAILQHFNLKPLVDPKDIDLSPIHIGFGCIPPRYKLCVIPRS

PBL = test: Nonclastogenic effect in human PBL by chromosomal aberration test; assay type: cell-based
[16] = AUC (0 to t) in Beagle dog at 10 mg/kg, po; assay type: ADME, organism-based, Canis lupus familiaris; conditions: in vivo
[17] = target: D(3) dopamine receptor (Homo sapiens) (UniProt P35462); test: Inhibition of recombinant human dopamine D3 receptor expressed in CHOK1 cells at 1 uM by GTPgammaS binding assay; assay type: functional, cell-based
D(3) dopamine receptor (Homo sapiens), sequence (P35462 whole entry): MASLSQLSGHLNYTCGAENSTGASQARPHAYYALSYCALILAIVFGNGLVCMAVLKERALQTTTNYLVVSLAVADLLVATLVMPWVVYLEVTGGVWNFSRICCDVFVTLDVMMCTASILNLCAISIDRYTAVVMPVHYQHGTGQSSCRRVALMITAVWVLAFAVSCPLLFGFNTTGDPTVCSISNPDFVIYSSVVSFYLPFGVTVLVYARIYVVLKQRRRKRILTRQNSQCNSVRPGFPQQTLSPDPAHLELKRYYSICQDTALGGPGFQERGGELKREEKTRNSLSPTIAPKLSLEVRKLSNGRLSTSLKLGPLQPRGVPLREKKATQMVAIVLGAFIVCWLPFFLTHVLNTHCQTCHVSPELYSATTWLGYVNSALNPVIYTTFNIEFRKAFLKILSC

Rattus norvegicus [18] = test: Effect on basal level of acetylcholine in Wistar rat ventral hippocampus at 1 to 3 mg/kg, po after 6 hrs by LC-MS/MS based microdialysis method; assay type: ADME, organism-based; conditions: in vivo; outline: as §2
[19] = Half life in Wistar rat at 10 mg/kg, iv by LC-MS/MS analysis; assay type: ADME, organism-based; conditions: in vivo
[20] = target: Voltage-gated inwardly rectifying potassium channel KCNH2 (Homo sapiens, UniProt Q12809); test: Inhibition of astemizole binding to human ERG
Voltage-gated inwardly rectifying potassium channel KCNH2, sequence (Q12809 whole entry): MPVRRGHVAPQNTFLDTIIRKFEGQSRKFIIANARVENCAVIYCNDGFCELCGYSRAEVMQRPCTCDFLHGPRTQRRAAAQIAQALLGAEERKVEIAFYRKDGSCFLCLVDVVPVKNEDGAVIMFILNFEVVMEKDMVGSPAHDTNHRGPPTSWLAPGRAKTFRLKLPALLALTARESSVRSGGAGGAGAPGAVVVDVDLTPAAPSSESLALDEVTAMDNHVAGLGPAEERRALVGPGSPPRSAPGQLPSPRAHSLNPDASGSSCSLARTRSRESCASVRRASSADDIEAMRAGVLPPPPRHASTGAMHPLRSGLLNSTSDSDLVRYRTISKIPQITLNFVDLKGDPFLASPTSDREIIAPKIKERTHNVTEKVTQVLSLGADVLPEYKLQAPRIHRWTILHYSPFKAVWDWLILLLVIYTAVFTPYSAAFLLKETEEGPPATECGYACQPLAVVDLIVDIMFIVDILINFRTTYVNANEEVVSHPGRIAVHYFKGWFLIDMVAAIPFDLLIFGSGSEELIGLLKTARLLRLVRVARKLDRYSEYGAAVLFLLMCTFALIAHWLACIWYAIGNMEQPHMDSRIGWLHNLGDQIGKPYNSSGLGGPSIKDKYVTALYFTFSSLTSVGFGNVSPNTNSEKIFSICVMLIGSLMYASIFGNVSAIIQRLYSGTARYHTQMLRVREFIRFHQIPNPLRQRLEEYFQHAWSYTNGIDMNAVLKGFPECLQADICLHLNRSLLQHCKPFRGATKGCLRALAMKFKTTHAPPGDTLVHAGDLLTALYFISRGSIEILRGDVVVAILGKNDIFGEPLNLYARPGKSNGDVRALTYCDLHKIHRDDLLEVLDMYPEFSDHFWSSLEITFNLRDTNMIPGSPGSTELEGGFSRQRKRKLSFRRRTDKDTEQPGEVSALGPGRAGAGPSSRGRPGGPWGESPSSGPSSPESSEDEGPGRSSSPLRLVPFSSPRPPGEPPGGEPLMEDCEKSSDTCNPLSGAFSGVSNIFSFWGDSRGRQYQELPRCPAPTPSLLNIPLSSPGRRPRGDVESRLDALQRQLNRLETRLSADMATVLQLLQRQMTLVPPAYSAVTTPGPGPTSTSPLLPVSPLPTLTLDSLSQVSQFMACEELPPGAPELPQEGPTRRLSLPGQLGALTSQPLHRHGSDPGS
Outline: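 hERG channel binding assessed as displacement in an astemizole binding assay.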

Cytochrome P450 3A4 [21] = target: T1, Cytochrome P450 3A4; test: Induction of CYP3A4 activity in human hepatocytes at 0.01 to 1 uM preincubated for 3 days followed by substrate addition measured after 30 mins; assay type: ADME, cell-based; conditions: 0.5 h
Outline: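 Plateable human hepatocytes exposed to 0.01, 0.1 and 1.0 μM. CYP1A2, CYP2B6 and CYP3A4 induction read as both mRNA expression and enzyme activity.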

[22] = Protein binding in dog plasma at 1 uM after 6 hrs by LC-MS/MS based rapid equilibrium dialysis method; assay type: ADME, cell-free, Canis lupus familiaris; conditions: read-out: PPB (converted); outline: as §3
Homo sapiens [23] = species on record: Homo sapiens; test: Toxicity in human assessed as changes in QTc interval during phase-I clinical trail

5-hydroxytryptamine receptor 4 (Homo sapiens), sequence (Q13639 whole entry): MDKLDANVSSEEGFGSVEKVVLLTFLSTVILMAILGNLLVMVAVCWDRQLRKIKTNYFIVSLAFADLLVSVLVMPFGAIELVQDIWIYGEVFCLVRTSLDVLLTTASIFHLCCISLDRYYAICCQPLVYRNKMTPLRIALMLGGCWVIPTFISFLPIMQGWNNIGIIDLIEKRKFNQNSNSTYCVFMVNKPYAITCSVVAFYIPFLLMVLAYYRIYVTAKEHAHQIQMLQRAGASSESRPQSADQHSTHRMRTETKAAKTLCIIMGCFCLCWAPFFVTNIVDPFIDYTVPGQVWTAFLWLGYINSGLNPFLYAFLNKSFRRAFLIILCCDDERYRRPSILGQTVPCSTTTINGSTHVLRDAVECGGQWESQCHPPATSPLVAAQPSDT

Activity [1]: inactive
IC50 (Cytochrome P450 2C9): > 10 µM
Vd [2]: 4.41 L/kg
IC50 (Cytochrome P450 2A6): > 10 µM
IC50 (Cytochrome P450 3A4 [3]): 2.64 µM
Activity [5]: inactive
fraction unbound at 6 h, 1 µM [6]: 0.01
Cmax [8]: 272 ng/mL
IC50 (Cytochrome P450 2C19): 5.7 µM
AUC(0-t) [9]: 784 ng·h/mL
Kp [10]: 1.48
Ki (D(3) dopamine receptor): 0.616 µM
inhibition [12]: > 50%
bioavailability [13]: 35%
IC50 (Cytochrome P450 2E1): > 10 µM
AUC(0-t) [16]: 1360 ng·h/mL
inhibition [17]: > 50%
half-life [19]: 57 min
Activity (Cytochrome P450 3A4 [21]): Not Active
fraction unbound at 6 h, 1 µM [22]: 0.014
SMILES: COc1ccc2c(c1)c(CN1CCN(C)CC1)cn2S(=O)(=O)c1ccccc1Br.CS(=O)(=O)O.O
Activity (Rattus norvegicus [4]): 2136%
Activity (Salmonella typhimurium [7]): Non-Toxic
Activity (Rattus norvegicus [11]): 1383%
Activity (Salmonella typhimurium [14]): Non-Toxic
Activity (Homo sapiens [15]): Non-Toxic
Activity (PBL): Non-Toxic
Activity (Rattus norvegicus [18]): Non-Toxic
inhibition (INH) [20]: Not Active
Activity (Homo sapiens [23]): Non-Toxic
